Assay outcomes deposited in PubChem by several laboratories.
In the library only some 1.8% were active in any assay of this set; here they are far more common.
B2AR ag = agonists of human beta-2 adrenergic receptor inducing internalization | Am2.2-beta2AR cells, FAP receptor internalization, flow cytometry | response, % (concentration not given with the values) | actives 0.43% (n = 340,000);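 active = response above a set limit, near 3 SD of response in nonfluorescent compounds, cut at about 42% in these data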
Target sequence (P07550 whole entry, looked up): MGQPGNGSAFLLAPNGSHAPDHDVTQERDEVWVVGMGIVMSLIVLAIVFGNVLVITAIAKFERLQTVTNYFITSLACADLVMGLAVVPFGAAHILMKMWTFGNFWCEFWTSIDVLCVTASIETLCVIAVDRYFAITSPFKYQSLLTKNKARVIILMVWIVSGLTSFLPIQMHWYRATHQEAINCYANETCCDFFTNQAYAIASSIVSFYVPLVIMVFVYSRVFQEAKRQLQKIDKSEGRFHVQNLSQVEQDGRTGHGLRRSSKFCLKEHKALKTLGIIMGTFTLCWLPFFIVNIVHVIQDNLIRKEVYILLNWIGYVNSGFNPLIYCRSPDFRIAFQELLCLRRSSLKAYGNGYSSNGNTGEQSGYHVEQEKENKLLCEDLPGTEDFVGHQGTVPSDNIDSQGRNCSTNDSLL
EBI2 block = antagonists of human EBI2 receptor | inhibition, % at 5 µM | actives 0.81% (n = 360,000) | P32249 | EBI2 beta-arrestin recruitment, luminescence, 7a,25-OHC stimulated | AID 651636; in the data active = inhibition above about 38%;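 also: enzyme fragment complementation signal reports receptor beta-arrestin coupling in cells; 0% = agonist plus DMSO wells and 100% = wells without agonist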
APJ antag = antagonists of human APJ apelin receptor | CHO-K1 APJ beta-arrestin complementation, luminescence | inhibition, % at 20 µM | actives 0.32% (n = 330,000) | P35414 | AID 2521;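 active = inhibition above about 40% at 20 µM, limit read from the data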;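 also: cells challenged with 10 nM apelin-13 agonist together with compound; plate controls were apelin-13 plus DMSO wells for no effect and DMSO wells lacking apelin-13 for full effect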
APJ ag = agonists of human APJ apelin receptor; P35414; actives 0.11% (n = 330,000); AID 2520; CHO-K1 APJ PathHunter beta-arrestin, luminescence; 0% DMSO wells, 100% apelin; activation, % at 20 µM;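 active = activation more than six SD over the plate average, tested at 20 µM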;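 also: 0% = DMSO alone and 100% = apelin-13 at 10 nM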
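Test system – PathHunter CHO-K1 APJ (AGTRL-1) beta-arrestin reporter cells · Input – 1000 cells/well · Compound – single test compound dose, 20 µM final, 1% DMSO · Times – compound stimulation 90 min at 25 °C, detection 60 min · Technique – beta-gal luminescence · Read-out basis – APJ–arrestin association signal · Control set – negative DMSO alone, positive Apelin-13 at 10 nM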
CXCR6 block = blocks human CXCR6 beta-arrestin recruitment. inhibition, % at 20 µM. AID 602244. CHO-K1 PathHunter CXCR6 beta-arrestin, luminescence. actives 0.36% (n = 360,000); in the data active = inhibition above about 34%, passing the limit was not always enough;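 also: antagonist mode with CXCL16 agonist at 10 nM final; 0% = 10 nM CXCL16 with DMSO and 100% = unstimulated wells without agonist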
CCR6 antagonist = CCR6 (human) receptor antagonism. inhibition, % at 20 µM. AID 493098. actives 0.49% (n = 340,000). CHO-K1 CCR6 PathHunter beta-arrestin, luminescence, CCL20-stimulated. P51684;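 active = compounds whose inhibition of the agonist-driven luminescence signal at 20 µM reaches about 50%, limit read from the data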;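 also: cells stimulated with CCL20 at 14 nM final; plate controls were DMSO with CCL20 for no effect and DMSO without agonist for full effect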
EBI2 antag conf = confirmation of human EBI2 receptor antagonists | EBI2 beta-arrestin luminescence, 7a,25-OHC antagonism | actives 29% (n = 2,400) | inhibition, % at 5 µM | shares compounds with EBI2 block | AID 651997;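 active = inhibition of at least 50%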
EBI2 agonist = counter-screen for EBI2 antagonists: EBI2 agonist activity; EBI2-expressing cells, agonist mode, luminescence, 60 min; 0% vehicle, 100% 7α,25-dihydroxycholesterol control; activation, % at 5 µM; 2,400 tested, under 10 active; AID 652000; shares compounds with EBI2 block;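 active = activation of at least 50%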
bGal cs = inhibits E. coli beta-galactosidase, counter-screen for EBI2 antagonists | shares compounds with EBI2 block | purified beta-galactosidase, luminescent Galacton Star, 15 min | inhibition, % at 5 µM | actives 1% (n = 2,400) | AID 652176;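 active = replicate-average signal at least 3 plate SD below neutral wells, shown as high inhibition, flagging enzyme-inhibiting false positives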;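 also: 0% = DMSO wells with enzyme and 100% = wells lacking enzyme; higher means stronger loss of beta-gal luminescence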
* = called active by the depositor; . = not tested or not shown.

SMILES | B2AR ag | EBI2 block | APJ antag | APJ ag | CXCR6 block | CCR6 antagonist | EBI2 antag conf | EBI2 agonist | bGal cs
Cc1ccc(C)c(Nc2ccc(C(=O)NCCc3ccccc3)cn2)c1 | -12 | 7 | 8 | -2 | 5 | 4 | . | . | .
Cc1nc(N2CCCCC2C)c2c(C)c(C(=O)Nc3cccc(C(F)(F)F)c3)sc2n1 (configuration not stated) | 2 | 76* | -6 | 1 | -3 | 9 | 19 | 2 | 5
N#C/C(=C(\O)Cc1ccccc1)c1nc2ccccc2[nH]1 | -27 | -1 | 10 | -6 | 8 | 17 | . | . | .
CNC(=O)c1sc(SC)cc1-c1ccc(Cl)cc1 | -5 | 50* | 11 | 2 | 2 | 7 | 37 | 1 | 5
Cc1cccc(OCC(=O)N2CCN(c3nnc(-c4ccccc4)c4ccccc34)CC2)c1 | -6 | 55* | 4 | -2 | 14 | 10 | 29 | 3 | 3
CCCNC(=O)C1(C)CCCN(Cc2ccc(-c3ccccn3)cc2)C1 (configuration not stated) | . | -3 | . | . | 1 | . | . | . | .
CN(C(=O)COC(=O)c1ccc[nH]c1=O)C1CCCCC1 | 7 | -11 | 7 | -3 | 0 | 2 | . | . | .
O=C(c1ccc2c(c1)OCO2)N1CCN(S(=O)(=O)c2ccc(Br)cc2Cl)CC1 | -6 | 52* | -5 | 0 | 2 | 8 | 24 | -2 | -7
O=C(NC1CCSC1=O)c1ccc(Oc2ccc(F)cc2)nc1 (configuration not stated) | 2 | 16 | 3 | 0 | 3 | 2 | . | . | .
COCCN1C(=O)c2cc(C(=O)Nc3ccc(C)c(F)c3)ccc2C1Nc1ccc(C)c(F)c1 (configuration not stated) | 11 | 86* | -6 | 4 | -10 | -3 | 65* | -1 | -14
Cn1cc(C(=O)c2ccc(Cl)cc2)cc1-c1nc2ccccc2n1C | 2 | 64* | 11 | -1 | -2 | -8 | 42 | 0 | 8
COc1cccc(-n2nc(C(N)=O)c(O)cc2=O)c1 | -5 | 0 | 14 | 0 | 3 | -1 | . | . | .
COc1ccc(OCC(=O)N2CCN(c3nnc(-c4ccc(C)cc4)c4ccccc34)CC2)cc1 | -1 | 96* | 24 | 2 | -3 | 17 | 83* | -2 | -12
C(=C\c1ccccc1)/CN1CCN(C(c2nnnn2Cc2ccccc2)C2CC2)CC1 (configuration not stated) | . | 14 | . | . | 0 | . | . | . | .
Cc1ccccc1OCC(=O)Nc1ccc(N2CCN(C)CC2)c(Cl)c1 | -4 | 1 | -4 | -1 | 4 | -5 | . | . | .
CC(CCc1ccccc1)NC(=O)C1CCCN(C(=O)c2cc3sccc3n2C)C1 (configuration not stated) | -12 | 60* | -10 | -4 | -4 | 11 | 29 | 0 | -11
N#Cc1ccc(OCC(O)CN2CCN(c3ncc(C(F)(F)F)cc3Cl)CC2)cc1 (configuration not stated) | -19 | 48* | -8 | -4 | -12 | 12 | 32 | -1 | -16
CCc1ccc(N2CC(C(=O)Nc3cc(C)ccc3F)CC2=O)cc1 (configuration not stated) | -9 | 53* | -3 | 2 | 3 | 1 | 46 | 0 | 9
Cc1ccc(/C=C\c2nccc3c2[nH]c2ccccc23)cc1 | 13 | 74* | -7 | -3 | -13 | -19 | 46 | -1 | -8
COc1ccc(-c2cn(Cc3cccc(OC)c3)nn2)cc1 | -3 | 43* | 3 | -4 | -2 | 5 | 22 | 1 | 2
CC(C)Sc1ccc(C(=O)Nc2ccc(F)cc2F)cn1 | -2 | 45* | -8 | -1 | 8 | 13 | 20 | 0 | 12
C/C(=N\NC(=O)c1ccc(N2CCCC2=O)cc1)c1ccccc1 | -18 | -3 | -3 | -2 | -3 | -2 | . | . | .
OCc1cccc(-c2cnc3c(Nc4cccc(OC(F)(F)C(F)F)c4)nccn23)c1 | . | 51* | . | . | -20 | . | 51* | -1 | -16
COc1ccc(C(c2nnnn2-c2ccc3c(c2)OCCO3)N2CCN(C/C=C/c3ccccc3)CC2)cc1 (configuration not stated) | . | 60* | . | . | 19 | . | 41 | 2 | 0
COc1ccc(OCC(=O)N2CCN(C(=O)c3ccccc3)CC2)cc1 | 4 | 77* | -11 | -5 | -3 | -3 | 74* | -1 | -19
SMILES | B2AR ag | EBI2 block | APJ antag | APJ ag | CXCR6 block | CCR6 antagonist | EBI2 antag conf | EBI2 agonist | bGal cs
CCOC(=O)c1c(NC(=O)CS(=O)(=O)c2cn(CC)c3ccccc23)sc2c1CCCCC2 | 21 | 57* | 20 | -1 | 11 | 6 | 36 | -1 | 6
O=C(/C=C/c1ccc(Cl)cc1)N(Cc1ccccc1)c1ccccn1 | -7 | 41* | -4 | -3 | 7 | 30 | 18 | -2 | -11
CCN1C(=O)/C(=C/c2cccs2)SC1=Nc1ccc(OC)cc1 | -1 | 13 | 9 | -1 | 8 | 8 | . | . | .
CCCOC(=O)c1ccc(NC(=O)CSC2=Nc3ccccc3C3CC=NN23)cc1 (configuration not stated) | 15 | 40* | 6 | -3 | 11 | 2 | 5 | 0 | -10
CCCCN1CC(=O)N2Cc3[nH]c4ccccc4c3C[C@H]2C1=O | 0 | -2 | 6 | -5 | -8 | 2 | . | . | .
COc1ccc(C(=O)Cn2nnc(-c3ccccc3NC(=O)C3CCCCC3)n2)cc1 | 13 | 7 | 4 | 0 | 7 | 19 | . | . | .
COc1cccc2c1C1COC3C4CC(C(=O)O)C(C(C2)N13)N4C (configuration not stated) | -15 | -5 | . | . | 4 | 2 | . | . | .
CN(CCCC(=O)Nc1ccc(Br)cc1F)S(=O)(=O)c1ccccc1 | -1 | -7 | 3 | 3 | -12 | 0 | . | . | .
Cn1c(=N)n(CC(=O)c2ccc(F)cc2)c2ccccc21 | -7 | 2 | -11 | -4 | 0 | 10 | . | . | .
CC(=O)c1cccc(Nc2nc(-c3sc(C)nc3C)cs2)c1 | 28 | 52* | 2 | -1 | 2 | -2 | 38 | -1 | -11
O=C(CCl)NC(Cc1ccccc1)C(=O)OCC(=O)c1ccc(-c2ccccc2)cc1 (configuration not stated) | -7 | 3 | . | . | -6 | 8 | . | . | .
Clc1ccc(-c2nnnn2-c2ccc(Cl)c(Cl)c2)cc1Cl | -2 | 49* | 27 | -4 | 13 | 20 | 17 | -2 | -11
